In ChEMBL document CHEMBL1146584, “Renieramycin J, a highly cytotoxic tetrahydroisoquinoline alkaloid, from a marine sponge Neopetrosia sp” (J Nat Prod, 2003) one finds Activity and IC50 data, which are given here for 1 compound.

Active and inactive are the calls of the source. The calls are words filed in the database; no cut-off is given here.

The test system of assay [1] is 3Y1 cell line. The assay is described as follows: Induction of morphological changes in rat 3Y1 cells assessed as increase in dead cell number after 12 hrs by light microscopy. It is filed as functional, cell-based. In short, it runs like this:
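3Y1 cells kept under continued exposure; cellular boundaries and dead-cell numbers inspected at 12 h and followed to day five under a light microscope.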

In another assay the test system is 3Y1. Kind of assay: Induction of morphological changes in rat 3Y1 cells assessed as cell death at 1.7 uM after 24 hrs. It counts as functional, cell-based. In outline:
(§1)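 3Y1 cells exposed to 1.7 μM; cell rounding scored at 6 h, proportion of dead cells estimated within 24 h.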

In assay [2] the test system is 3Y1 cell line. The assay is described as follows: Induction of morphological changes in rat 3Y1 cells assessed as filopodial development. It is filed as functional, cell-based. In outline:
(§2)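 Rat 3Y1 cells exposed to 86 nM; nucleoli (shrinkage or loss) and filopodial development inspected at 6 h.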

A further assay deals with P388. The assay is described as follows: Cytotoxicity against mouse P388 cells after 72 hrs by MTT assay. It is filed as functional, cell-based. As to conditions: P388, 72 h. A general note: Tetrazolium assays rely on reduction of a dye to a coloured formazan, in cell work by metabolically active cells.
Assay [3] can be described thus: Induction of morphological changes in rat 3Y1 cells assessed as cell death at 1.7 uM after 24 hrs.
For assay [4], the system named is 3Y1 cell line. Kind of assay: Induction of morphological changes in rat 3Y1 cells assessed as cell shrinkage at 86 nM after 6 hrs by phase contrast microscopy. It is filed as functional, cell-based. In short, it runs like this:
as §2

For another assay, the system named is HeLa. Kind of assay: Cytotoxicity against human HeLa cells after 72 hrs by MTT assay. It counts as functional, cell-based.
Assay [5] deals with 3Y1 cell line. Kind of assay: Induction of morphological changes in rat 3Y1 cells assessed as disappearance of nucleoli at 86 nM after 6 hrs by phase contrast microscopy. It is filed as functional, cell-based. In outline: as §2
Assay [6] can be described thus: Cytotoxicity against rat 3Y1 cells after 72 hrs by MTT assay. The note with it: 3Y1, 72 h. It is filed as functional, cell-based.
Assay [7] relates to 3Y1 cell line. Kind of assay: Induction of morphological changes in rat 3Y1 cells assessed as cell rounding at 1.7 uM after 6 hrs. It counts as functional, cell-based. In short, it runs like this:
as §1

As to `C/C=C(/C)C(=O)OC[C@H]1C2=C(C[C@H]3[C@H]4c5c(O)c(OC)c(C)c(O)c5[C@H](O)[C@@H]([C@H](O)N13)N4C)C(=O)C(C)=C(OC)C2=O` [RENIERAMYCIN J], the result in the assay on 3Y1 cell line [1], in the assay with 3Y1, in the assay with 3Y1 cell line [2], in the assay on 3Y1 cell line [4], in the assay with 3Y1 cell line [5] and in the assay on 3Y1 cell line [7] was Active. Moreover, the IC50 worked out at 0.53 nM in the assay with P388, 12.3 nM in the assay on HeLa and 5.3 nM in [6]. The Activity in [3] was 90%.

In general, IC50 refers to the concentration that gives 50% inhibition.
